Source: PubChem
In the library only some 9.8% were active in any assay of this set; here they are far more common.
Calpain2 inh: inhibitors of pig calpain II; purified calpain II, fluorogenic peptide substrate, 30 min; inhibition, % at 16 µM; hit rate 0.37% among 220,000; AID 1236;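 active means inhibition above about 50%, limit read from the data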
Rad51 HR inh: blocks human Rad51 in homologous recombination | hRad51 DNA strand exchange, fluorescence dequenching | inhibition, % at 10 µM | hit rate 0.085% among 200,000 | AID 1385;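 active means inhibition above 40% at the single screening dose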;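 further: 0% = DMSO control wells and 100% = blanks with heterologous ssDNA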
Target sequence (Q06609 whole entry, looked up): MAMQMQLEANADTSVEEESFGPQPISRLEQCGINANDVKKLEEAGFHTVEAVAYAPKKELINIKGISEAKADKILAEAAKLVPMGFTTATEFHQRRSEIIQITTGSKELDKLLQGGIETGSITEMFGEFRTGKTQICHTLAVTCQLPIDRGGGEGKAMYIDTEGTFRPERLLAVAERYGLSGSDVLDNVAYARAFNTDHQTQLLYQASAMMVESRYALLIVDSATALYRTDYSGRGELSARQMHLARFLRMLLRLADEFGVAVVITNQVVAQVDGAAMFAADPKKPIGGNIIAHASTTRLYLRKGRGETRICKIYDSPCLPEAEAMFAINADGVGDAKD
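Read-out basis: percent inhibition relative to plate controls and blanks / Assay system: human Rad51 nucleoprotein filaments preassembled on unlabelled ssDNA / Timing: filaments 15 min 37 °C, then compound 30 min / Control set: per-plate controls and blanks / Technique: fluorescence dequenching at 485/520 nm / Compound: 10 µM final, single point / Also added: Fluorescein- and BHQ1-tagged 47-mer duplex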
PMI act satM6P: increases human PMI activity with near-saturating mannose 6-phosphate; P34949; coupled PMI enzyme assay, resazurin fluorescence, 20 min; hits give high values; 1 = untreated enzyme, 0 = substrate-free blank; activation factor at 20 µM; hit rate 0.34% among 190,000; AID 1216;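 active means activation factor of 2 or more at 20 µM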
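Test system: human phosphomannose isomerase with PGI, G6PDH, diaphorase coupling enzymes; amount: 15 ng/mL PMI; incubation: enzyme reaction with compound 20 min at room temperature; technique: resorufin fluorescence (Ex 544/Em 590 nm) from resazurin via diaphorase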
PMI activator: activators of human phosphomannose isomerase; P34949; purified human PMI, coupled resazurin fluorescence, 20 min; hits give high values; 1 = vehicle control, 0 substrate-free wells; activation factor at 20 µM; hit rate 0.005% among 190,000; AID 1214;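 active means activation factor of 2 or more at 20 µM, relative to plate controls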
L major viab: Leishmania major promastigote growth inhibition; Leishmania major promastigotes, resazurin fluorescence viability; inhibition, % at 10 µM; hit rate 9% among 200,000; AID 1063; in the data active means inhibition above about 50%;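 further: promastigotes grown with compound for 44 hours at 28 °C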
WT yeast gro inh: growth inhibition of WT yeast, mitochondrial fusion screen | hit rate 2.1% among 190,000 | mitochondrial fusion phenotypic screen, WT strain | inhibition, % at 10 µM | AID 1362; in the data active means inhibition above about 58%; tested in S. cerevisiae
An asterisk follows results filed as active; / = no result shown.

SMILES	Calpain2 inh	Rad51 HR inh	PMI act satM6P	PMI activator	L major viab	WT yeast gro inh
Cc1ccc2sc(N(CCCN(C)C)C(=O)c3ccc(S(=O)(=O)N(C)C)cc3)nc2c1C	-7.8	3.2	1	1.1	73.6*	6.2
CC(=O)N1CCN(Cc2nc3cc(NC(=O)Nc4ccccc4)ccc3n2C)CC1	-21.7	/	1	1	-5.1	2.9
CCOc1cc(N2CCOCC2)c(OCC)cc1NC(=O)COC(=O)[C@@H]1CCCN1S(=O)(=O)c1ccccc1F	-22.4	25.4	0.5	0.9	7.0	-21.4
S=C(Nc1ccccc1)Nc1nc2ccccc2n1CCOc1ccc(Cl)cc1	-0.2	-7.2	1	0.9	66.4*	1.7
Cc1cc(-c2n[nH]c(=S)n2/N=C/c2ccc(Cl)c([N+](=O)[O-])c2)n[nH]1	-4.1	-3.3	1.1	1	-0.2	2.4
Cc1cccnc1NC(=O)/C=C/c1ccc2c(c1)OCO2	-95.0	4.6	1	1	-4.3	1.1
Cc1ccc(-c2nc(N)sc2-c2ccccc2)cc1C	-0.3	10.7	0.9	0.9	22.1	73.4*
S=C(NCCc1cnc[nH]1)NC1CCCC1	-21.4	-9.1	1	1.1	-5.8	-9.1
Cc1ccc(CNC(=O)C2CC(c3ccccc3F)=NO2)cc1 (stereo not drawn)	4.2	4.5	/	/	/	/
COc1ccc(C(=O)NC(=S)NNC(=O)c2ccc(NC(=O)C(C)C)cc2)cc1	-21.6	/	1.1	1	70.7*	-27.6
Cc1cc(NC(c2ccc(Cl)cc2)c2ccc3cccnc3c2O)no1 (stereo not drawn)	-31.6	3.5	1	1.1	100.5*	-2.5
O=C(/C=C/c1ccc2c(c1)OCO2)Nc1nncs1	-18.4	2.4	/	/	/	/
Clc1ccc(OCCN2CCCCC2)cc1Cl	14.2	/	1.2	1.1	78.5*	23.1
Cc1cc(C(=O)C(=O)O)c(C)n1-c1ccc(Cl)c(Cl)c1	9.2	-0.6	1	1.1	-6.9	8.7
O=C(Cn1cc(C(F)(F)F)ccc1=O)N/N=C/c1cccc(Cl)c1Cl	26.4	-4.3	1.1	1.1	74.9*	1.1
Cc1nn(-c2ccccc2)c(N2CCCC2)c1/C=N/NC(=O)c1ccccc1O	-25.2	-6.3	1	1	5.9	6.7
Cc1ccc(-n2c(=S)[nH]c3c(oc4ccccc43)c2=O)cc1	3.9	-1.3	1.1	1	-6.6	0.0
CCOC(=O)CNC(=O)N1CCCC(C(=O)c2ccccc2SC)C1 (stereo not drawn)	4.0	2.3	0.9	0.9	0.6	-0.7
CC(C)c1ccc(N=C2N=C(N)c3ccccc32)cc1	1.4	2.6	/	/	/	/
O=[N+]([O-])c1cc(-c2nc3nc4ccccc4nc3n2CCc2ccccc2)cc([N+](=O)[O-])c1	-4.3	11.0	1	1	60.7*	2.5
O=C(CSc1nc2ccccc2c(=O)n1CCCN1CCOCC1)Nc1cccc(S(=O)(=O)N2CCCCCC2)c1	-48.5	2.4	0.9	0.9	73.8*	-4.8
CC1CN(Cc2nc3ccccc3c(=O)[nH]2)CC(C)O1 (stereo not drawn)	-21.4	-20.2	1	1.1	-2.8	7.7
COc1ccc(C(=O)Nc2c(C)ccc3nsnc23)cc1[N+](=O)[O-]	14.7	-4.8	0.9	1	82.6*	10.7
CCOC(=O)COc1cnc2ccccc2n1	-12.6	8.8	1	1	-8.6	-11.6
S=c1nc(-c2ccccc2)[nH]n1-c1ccccc1	24.6	/	1.1	1.1	-13.2	20.2
SMILES	Calpain2 inh	Rad51 HR inh	PMI act satM6P	PMI activator	L major viab	WT yeast gro inh
COc1ccc(Cc2c(O)nc(SCC(=O)NC(C)(C)C)[nH]c2=O)cc1	-31.4	0.8	1.1	1	-11.4	-7.1
COc1ccc(/C=N/Nc2nc(N3CCCCC3)nc(N3CCCCC3)n2)cc1[N+](=O)[O-]	-31.4	13.0	0.9	0.9	95.6*	37.1
Cc1ccc2nc(N3C(=O)C(O)=C(C(=O)c4cc5ccccc5o4)C3c3cccs3)sc2c1 (stereo not drawn)	-129.8	/	2*	1.4	-3.4	-3.6
Cc1nc2ccccc2c(=O)n1NC(=O)c1cc(Br)ccc1Cl	9.0	-6.8	/	/	/	/
O=C(/C=C/Nc1ccc(F)cc1)c1ccc(Oc2ncccn2)cc1	-36.1	/	0.9	0.9	-3.4	6.8
O=C(CC(C(=O)N1CCc2ccccc21)n1ccnc1)NCC1CCCO1 (stereo not drawn)	2.2	/	1	1.1	10.8	2.7
CC1(C)[C@@H](O)CC[C@]2(C)C3C(O)C=C4[C@H]5C[C@@](C)(C(=O)O)CC[C@]5(C)CC[C@]4(C)[C@]3(C)CC[C@@H]12 (stereo partly drawn)	-53.9	2.0	/	/	/	/
COCCNC(=O)/C(C#N)=C/c1cc(C(C)C)c(OC)cc1C	-0.1	10.8	1	1	17.4	15.7
OCC1(CCOc2ccccc2)CCN(CCCn2cccn2)CC1	22.2	-6.2	0.9	0.8	80.7*	-0.7
CCn1cc(C(=O)NC2CCC(C)CC2)c(=O)c2cc(S(=O)(=O)N3CCCCC3)ccc21 (stereo not drawn)	-46.5	4.1	1	1	76.1*	7.0
CN1Cc2cccc3c2C(Cc2ccccc2S3)C1 (stereo not drawn)	7.6	/	1	1	57.4*	1.2
CCOc1ccc(C(=O)NC(=S)Nc2ccc(NC(=O)CC)cc2)cc1[N+](=O)[O-]	-15.6	3.5	1.1	1	-1.3	-1.3
O=C(CCNC(=O)c1ccccc1Cl)Nc1cccc(C(F)(F)F)c1	5.8	0.9	1	1	65.2*	10.9
O=C(NCCCn1ccnc1)c1noc2c1CCc1ccccc1-2	-6.3	-5.6	0.5	0.9	88.4*	-9.1
COc1ccc(C2C(C#N)=C(/N=C/N3CCN(C)CC3)OC3=C2C(=O)CC(C)(C)C3)cc1 (stereo not drawn)	-14.0	1.4	0.9	1.1	99.6*	-10.7
CC(C)CN1C2CCCC1CC(NC(=S)NCc1ccco1)C2 (stereo not drawn)	-24.5	13.7	0.9	0.8	34.0	4.5
COc1cccc2cc(-c3csc(NC(=O)CCC(=O)NCCCN4CCC(C)CC4)n3)c(=O)oc12	-34.6	32.8	/	/	/	/
O=C1c2ccccc2NC2(CCCC2)N1O	-28.5	4.3	1.2	1.2	-1.3	-9.7
N#CC1=C(N)N=C(SCc2cccc3ccccc23)C(C(N)=O)C12CCCCC2 (stereo not drawn)	-36.9	8.7	0.8	0.8	100.0*	38.7
CN(C(=O)CCl)C1CCCc2ccccc21 (stereo not drawn)	14.2	-3.0	1.1	1.2	85.8*	-15.4
CCC(C)(C)n1nnnc1C(c1ccc(C)cc1)N1CCC(C)CC1 (stereo not drawn)	19.4	-1.2	1	1	61.7*	5.0
COc1ccc(-c2nnc(SC(C)C(=O)Nc3nccs3)n2-c2ccccc2)cc1OC (stereo not drawn)	-18.9	0.7	1	1	53.8*	-12.9
CC(C)CNC(=S)NC1CC2CCCC(C1)N2Cc1cccs1 (stereo not drawn)	19.3	-8.5	0.9	1	94.3*	17.1
Cc1cc(=O)n2c3ccccc3n(CC(O)CN3CCC(C)CC3)c2c1C#N (stereo not drawn)	6.1	-1.0	1	0.9	9.7	1.0
CC/C(Cc1ccccc1)=N\NC(=O)c1cc([N+](=O)[O-])cc([N+](=O)[O-])c1	13.3	-2.2	0.9	1	58.9*	1.8
Cn1c(=O)c2c(nc(CN3CCc4ccccc4C3)n2Cc2cccc(Cl)c2)n(C)c1=O	0.9	-7.6	1.1	0.9	56.2*	5.6
C=CCOc1ccc2c(c1)C(=NO)c1cc(OCC=C)ccc1-2	15.3	5.3	1	0.9	96.0*	3.5
COCCNC(=O)c1cn(C)c2ccccc2c1=O	-12.0	-3.1	1	1	1.9	-3.2
